Source: PubChem BioAssay (Sanford-Burnham Center for Chemical Genomics)
hIAP inh = human IAP inhibition; purified IAP, CDP-Star luminescence, 30 min; inhibition, % at 10 µM; 0.12% of 330,000 active; AID 2544;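 active means inhibition reaching a set limit with compound at 10 µM in the primary screen, cut at about 35% in these data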;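 further: plate controls were DMSO wells with enzyme for no effect and no-enzyme buffer wells for full effect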
Target sequence (P09923 whole entry, looked up): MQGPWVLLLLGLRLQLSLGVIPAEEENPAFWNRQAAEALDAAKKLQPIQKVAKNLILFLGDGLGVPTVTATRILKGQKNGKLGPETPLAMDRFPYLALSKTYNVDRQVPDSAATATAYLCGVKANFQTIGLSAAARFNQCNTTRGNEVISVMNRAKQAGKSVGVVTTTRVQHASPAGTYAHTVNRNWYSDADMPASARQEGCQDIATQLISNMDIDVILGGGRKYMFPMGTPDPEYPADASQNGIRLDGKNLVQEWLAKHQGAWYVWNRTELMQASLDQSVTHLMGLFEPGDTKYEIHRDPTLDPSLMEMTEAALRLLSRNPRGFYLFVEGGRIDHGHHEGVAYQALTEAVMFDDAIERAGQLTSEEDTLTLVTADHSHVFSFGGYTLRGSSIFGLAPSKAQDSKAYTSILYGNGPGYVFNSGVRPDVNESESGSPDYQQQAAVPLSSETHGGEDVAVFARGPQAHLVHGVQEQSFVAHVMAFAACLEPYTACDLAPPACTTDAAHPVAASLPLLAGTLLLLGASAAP
bIAP act = intestinal alkaline phosphatase (bovine) activation; activation factor at 20 µM; purified bovine IAP, CDP-star luminescence, 30 min; stronger effect = higher value; fold of DMSO-control signal, blank-subtracted; 0.17% of 200,000 active;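 active means activation factor of 2 or more at 20 µM, a signal rise over negative controls twice the positive control's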
hIAP activ = human IAP activation; 0.16% of 330,000 active; P09923; purified human IAP, CDP-Star luminescence, 30 min; stronger effect = higher value; 1 = vehicle-only enzyme, 0 = enzyme-free background; activation factor at 10 µM; AID 2524;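 active means activation factor of the enzyme at least 2-fold when tested at 20 µM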
bIAP inh = intestinal alkaline phosphatase (bovine) inhibition; AID 1019; 190,000 tested, under 10 active; inhibition, % at 20 µM; purified bovine IAP, CDP-star luminescence, 30 min;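 active means over 50% inhibition of intestinal alkaline phosphatase at 20 µM in the single-dose screen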
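System: purified bovine intestinal alkaline phosphatase (IAP) enzyme; Input: IAP diluted 1/65,000,000 in the well; Measured by: CDP-star luminescence signal; Compound dosing: 20 µM single dose; Incubation: 30 min reaction at room temperature.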
mIAP block = blocks mouse intestinal alkaline phosphatase; purified mouse IAP, CDP-Star luminescence, 30 min; inhibition, % at 10 µM; 0.2% of 330,000 active;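 active means inhibition of at least 40% at 10 µM in the primary screen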;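 further: plate controls were DMSO with enzyme for no effect and no enzyme wells for full effect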
mIAP activ = increases mouse intestinal alkaline phosphatase activity; 0.24% of 330,000 active; activation factor at 10 µM; muIAP, CDP-Star luminescence, 30 min; stronger effect = higher value; 1 = vehicle-only enzyme signal, 0 = enzyme-free wells;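 active means activation factor of at least 2 at 20 µM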
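Assay system: mouse IAP enzyme; reagent: chemiluminescent substrate CDP-Star; dosing: test compounds delivered from DMSO solution; schedule: 30 min at room temperature; measured by: luminescence from enzymatic CDP-Star hydrolysis; controls: DMSO-only wells and no-enzyme negative control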
* = called active by the depositor; nt = not tested or not shown. Sampled rows, rich in hits. Any-hit rate of the full collection: about 0.77%.

SMILES | hIAP inh | bIAP act | hIAP activ | bIAP inh | mIAP block | mIAP activ
CCCC(NC(=O)C(C)N1CCN(S(=O)(=O)c2ccccc2)CC1)c1ccccc1 (stereo unspecified) | 10 | nt | 0.9 | nt | 5 | 0.95
Cc1ccc(C(O)c2nc3ccccc3n2C(C)C)cc1 (stereo unspecified) | 3 | 2.5* | 0.97 | -149 | -3 | 1
CC(C)(C)c1ccc(/C=N/N2C(=O)CSC2=S)cc1 | -20 | nt | 1.2 | nt | 20 | 0.8
COc1ccc(CNC(=S)Nc2ccc(F)c(Cl)c2)cc1 | -28 | 0.9 | 1.3 | 10 | -162 | 2.6*
CCOc1cc(/C=C2/N=C(C)C(C(=O)OC)=C2O)ccc1O | 17 | 0.4 | 0.83 | nt | 42* | 0.58
S=C(Nc1ccc(N2CCOCC2)cc1)Nc1ccc2nc(-c3ccco3)c(-c3ccco3)nc2c1 | 12 | 0.8 | 0.88 | 23 | 45* | 0.55
O=[N+]([O-])c1cc(-c2ncccn2)cs1 | -1 | 2.5* | 1 | -146 | 3 | 0.97
O=C(COc1cc(Cl)c(Cl)cc1Cl)NC(=O)Nc1ccc2c(c1)OCCO2 | 0 | 2.6* | 1 | -164 | -4 | 1
O=C(NCCc1ccc(Cl)cc1)Nc1cccc(Cl)c1 | -21 | 0.9 | 1.2 | 7 | -190 | 2.9*
COc1cc(NC(=O)CCc2nnc3ccc(N4CCN(C)CC4)nn23)cc(OC)c1 | -19 | nt | 1.2 | nt | 7 | 0.93
O=C(Cn1cc(S(=O)(=O)Cc2cccc(F)c2)c2ccccc21)N1CCOCC1 | 0 | nt | 1 | nt | -3 | 1
COc1ccc(S(=O)(=O)N(C)C[C@H]2Oc3ccc(NC(=O)C4CCCCC4)cc3C(=O)N([C@H](C)CO)C[C@@H]2C)cc1 | 0 | nt | 1 | nt | -37 | 1.4
Cc1nn(C)c(C)c1NC(=O)Nc1ccc(Cl)c(Cl)c1 | -10 | 1 | 1.1 | 2 | -114 | 2.1*
Cc1nnsc1C(=O)N/N=C/c1ccccc1 | -26 | 5.5* | 1.3 | -450 | 2 | 0.98
CC(NC(=O)Nc1ccc(Cl)cc1)C(c1cccs1)N1CCOCC1 (stereo unspecified) | -19 | 1.2 | 1.2 | -20 | -137 | 2.4*
CN(CC(=O)NCCc1ccc(F)cc1)Cc1cccc(Cl)c1 | -1 | 1.1 | 1 | -11 | 0 | 0.99
C#CCOCCOCCOCCNc1nc(N2CCN(C(=O)[C@H]([C@@H](C)CC)n3cc(CCCN=C(N)N)nn3)CC2)nc(N2CCN(C(=O)[C@H]([C@@H](C)CC)n3cc(CCCN=C(N)N)nn3)CC2)n1 | 25 | 0.7 | 0.75 | 32 | -8 | 1.1
Cc1ccc(/C=N/Nc2ncnc3nc[nH]c23)cc1 | -117 | nt | 2.2* | nt | 12 | 0.88
COc1ccccc1NS(=O)(=O)c1cc(NC(=O)Nc2ccc(Cl)cc2Cl)ccc1N1CCCCC1 | -11 | 0.9 | 1.1 | 5 | -244 | 3.4*
CCN(C[C@H]1N[C@@](Cc2ccccc2)(C(=O)OC)[C@H]2C(=O)N(C)C(=O)[C@@H]12)C(=O)Nc1ccc(Cl)cc1 | -10 | nt | 1.1 | nt | -9 | 1.1
O=C(CCNC(=O)c1ccc([N+](=O)[O-])cc1)Nc1nc2ccccc2[nH]1 | -8 | nt | 1.1 | nt | 11 | 0.89
CC(Oc1ccc(Br)cc1)C(=O)Nc1ccc(S(=O)(=O)N(C)C2CCN(C)CC2)cc1 (stereo unspecified) | 0 | nt | 0.99 | nt | 6 | 0.94
CC(C)N(Cc1nc2ccccc2[nH]1)C(C)C | 9 | 1 | 0.91 | 3 | -1 | 1
Cc1noc(C)c1S(=O)(=O)N(C)C[C@H]1Oc2ccc(NC(=O)NC3CCCCC3)cc2C(=O)N([C@H](C)CO)C[C@@H]1C | 2 | nt | 0.98 | nt | -157 | 2.6*
C=C(C)COc1ccc2c(C)c(CCC(=O)NC3CC3)c(=O)oc2c1 | -8 | nt | 1.1 | nt | 3 | 0.97
SMILES | hIAP inh | bIAP act | hIAP activ | bIAP inh | mIAP block | mIAP activ
CN(C)c1nc(NCc2ccccc2)nc(SCC(=O)Nc2ccccc2)n1 | 3 | 0.9 | 0.97 | 13 | -104 | 2*
COc1ccc(C(=O)COC(=O)CN2C(=O)c3ccccc3C2=O)c(OC)c1 | -7 | nt | 1.1 | nt | 0 | 1
O=C(Nc1cccc(Cl)c1)c1cc(N=Nc2ccc([N+](=O)[O-])cc2Cl)ccc1O | 38* | nt | 0.61 | nt | 26 | 0.74
Cc1nc(N2CCCCC2)c2c(C)c(C(=O)Nc3ccc4c(c3)OCCO4)sc2n1 | -36 | nt | 1.4 | nt | 1 | 0.99
CC(C)CCNC(=O)Nc1ccc2c(c1)N(C)C(=O)CS2 | -13 | 0.8 | 1.1 | 21 | -72 | 1.7
O=C(c1noc2c1CCCC2)N1CCCC(N2CCN(c3ccccc3F)CC2)C1 (stereo unspecified) | -28 | nt | 1.3 | nt | 10 | 0.9
O=C(Nc1cccc(F)c1)c1ccc(-c2ccccc2C(F)(F)F)o1 | nt | 1.2 | nt | -24 | nt | nt
Cc1cc(C)c2c(n1)nn1c(NCCCn3ccnc3)cc(C)nc21 | nt | 2.3* | nt | -128 | nt | nt
COc1ccccc1CNC(=O)CSCc1cnn(-c2ccccc2)c1-n1cccc1 | -3 | 3.6* | 1 | -258 | -8 | 1.1
O=S(=O)(c1ccc(N2CCC(c3ccc(Cl)cc3)=N2)cc1)N(CCO)CCO | -6 | 2.7* | 1.1 | -168 | -120 | 2.2*
C/C(=N\NC(=O)C1CCCC1)c1ccc(Cl)c(Cl)c1 | -40 | nt | 1.4 | nt | 63* | 0.37
Cc1cc2nc(C3CCN(CC4COc5ccccc5O4)CC3)[nH]c2cc1C (stereo unspecified) | 16 | 4.5* | 0.84 | -350 | -58 | 1.6
O=C(Cc1ccc(Cl)c(Cl)c1)N1CCOCC1 | -6 | nt | 1.1 | nt | -3 | 1
Cc1cc(Sc2nc(N(C)C)nc(N(C)C)n2)nc(Cl)n1 | 1 | 1.1 | 0.99 | -13 | 5 | 0.95
C[C@@H]1CN([C@@H](C)CO)C(=O)Cc2cc(NC(=O)Nc3ccc(C(F)(F)F)cc3)ccc2O[C@@H]1CN(C)S(=O)(=O)c1ccc(Cl)cc1 | -17 | nt | 1.2 | nt | -41 | 1.4
Cc1cc(C2N=C(N)Nc3nc4ccccc4n32)c(C)n1-c1ccccc1Cl (stereo unspecified) | 20 | 4.1* | 0.81 | -312 | -96 | 2
CCn1c(C(O)c2ccc3c(c2)OCO3)nc2ccccc21 (stereo unspecified) | 9 | 2.5* | 0.91 | -154 | -2 | 1
Cc1cc(C)c(S(=O)(=O)N/N=C/c2ccc([N+](=O)[O-])o2)c(C)c1 | 2 | nt | 0.98 | nt | 6 | 0.94
CCc1ccc(OCC(=O)N/N=C(\C)c2ccc(-n3ccnc3)cc2)cc1 | -14 | 2* | 1.1 | -100 | 7 | 0.93
CCOC(=O)C(CC)Sc1nc2c(c(=O)[nH]c(=O)n2C)n1CCc1ccccc1 (stereo unspecified) | -16 | 2.8* | 1.2 | -183 | 18 | 0.82
O=C(Nc1ccccc1)Nc1cccc2ccccc12 | -2 | nt | 1 | nt | -189 | 2.9*
Cc1csc(NC(=O)C(Cc2ccccc2)n2cccc2)n1 (stereo unspecified) | 8 | 0.9 | 0.92 | 12 | 43* | 0.57
O=C(NCCCO)c1ccc2nc(-c3ccco3)c(-c3ccco3)nc2c1 | nt | 1.3 | nt | -25 | nt | nt
CCC(C)(C)NC(=O)C(c1cccc(OC)c1OC)N(C(=O)CCC(=O)Nc1cc(C)on1)C(C)C (stereo unspecified) | -8 | nt | 1.1 | nt | -5 | 1.1
